Usually IC50 stands for the concentration that gives 50% inhibition. Low readings indicate higher potency, high ones lower potency. By MIC is commonly meant the lowest concentration that inhibits growth of the organism.

In brackets after ≈: the same amount, converted by molar mass. Activity calls are given as the source filed them. The rule behind the calls is not given here.

Experiment [1] has as its system Pseudomonas aeruginosa. In words: Antimicrobial activity against Pseudomonas aeruginosa DSM50071 assessed as inhibition of microbial growth up to 67 ug/ml incubated for 24 to 48 hrs by serial dilution assay. It counts as functional, organism-based. The method, boiled down:
(§1)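 Broth microdilution in EBS medium (peptone, glucose, meat and yeast extract, 50 mM HEPES, pH 7.0). A 1 mg/mL MeOH stock was dried in the first row, then pathogen diluted 1:100 in medium was added and serially diluted 1:1 (66.7 to 0.1 μg/mL tested). Plates were shaken at 600 rpm, 30 °C, for 24−48 h. MIC is the lowest concentration preventing visible growth; blank wells served as negative control.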

Experiment [2] concerns Wickerhamomyces anomalus. As to the kind of experiment: Antimicrobial activity against Pichia anomala DSM6766 assessed as inhibition of microbial growth up to 67 ug/ml incubated for 24 to 48 hrs by serial dilution assay. The class given is functional, organism-based. In a few lines: (§2)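 Yeasts and fungi were tested by serial dilution in MYC medium (1.0% phytone peptone, 1.0% glucose, 50 mM HEPES, pH 7.0). Compound from a 1 mg/mL MeOH stock was dried in row A, then inoculum at 1:100 in medium was added and diluted 1:1 down the plate (66.7 to 0.1 μg/mL). Incubation was 30 °C, 600 rpm shaking, 24−48 h. MIC is the lowest concentration with no visible growth.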

For experiment [3], the system named is Staphylococcus aureus. In words: Antimicrobial activity against Staphylococcus aureus DSM346 assessed as inhibition of microbial growth up to 67 ug/ml incubated for 24 to 48 hrs by serial dilution assay. The class given is functional, organism-based. The method, boiled down:
as §1

Experiment [4] relates to Micrococcus luteus. In words: Antimicrobial activity against Micrococcus luteus DSM1790 assessed as inhibition of microbial growth up to 67 ug/ml incubated for 24 to 48 hrs by serial dilution assay. It counts as functional, organism-based. In a few lines:
as §1

In experiment [5] the test system is Escherichia coli. As to the kind of experiment: Antimicrobial activity against Escherichia coli DSM1116 assessed as inhibition of microbial growth up to 67 ug/ml incubated for 24 to 48 hrs by serial dilution assay. It counts as functional, organism-based. The method, boiled down: as §1
For experiment [6], the system named is Bacillus subtilis. In words: Antimicrobial activity against Bacillus subtilis DSM10 assessed as inhibition of microbial growth up to 67 ug/ml incubated for 24 to 48 hrs by serial dilution assay. It counts as functional, organism-based. In a few lines: as §1
For experiment [7], the system named is Candida albicans. In words: Antimicrobial activity against Candida albicans DSM1665 assessed as inhibition of microbial growth up to 67 ug/ml incubated for 24 to 48 hrs by serial dilution assay. It counts as functional, organism-based. In a few lines: as §2
Experiment [8] deals with Mucor hiemalis. In words: Antimicrobial activity against Mucor hiemalis DSM2656 […] assessed as inhibition of microbial growth up to 67 ug/ml incubated for 24 to 48 hrs by serial dilution assay. The class given is functional, organism-based. In a few lines: as §2
The next experiment concerns L929. As to the kind of experiment: Cytotoxicity against mouse L929 cells incubated for 5 days by MTT assay. Conditions: L929, 120 h. The class given is cell-based. The method, boiled down: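 L929 mouse fibroblasts were grown in EBM-2 with 10% FBS at 37 °C under 10% CO₂. Serial dilutions from a 1 mg/mL MeOH stock were added to cell suspension (50 000/mL) and incubated 5 days. Read-out was MTT with absorbance at 590 nm. IC₅₀ (50% growth inhibition versus control) was taken from dose−response curves; methanol was the negative control.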
On the technique in general: Formazan colour is commonly taken as a measure of viable cells.

Experiment [9] concerns Schizosaccharomyces pombe. In words: Antimicrobial activity against Schizosaccharomyces pombe DSM70572 assessed as inhibition of microbial growth up to 67 ug/ml incubated for 24 to 48 hrs by serial dilution assay. The class given is functional, organism-based. In a few lines: as §2
Experiment [10] deals with Chromobacterium violaceum. In words: Antimicrobial activity against Chromobacterium violaceum DSM30191 assessed as inhibition of microbial growth up to 67 ug/ml incubated for 24 to 48 hrs by serial dilution assay. It counts as functional, organism-based. The method, boiled down:
as §1

Experiment [11] deals with Mucor hiemalis. In words: Antimicrobial activity against Mucor hiemalis DSM2656 […] assessed as inhibition of microbial growth incubated for 24 to 48 hrs by serial dilution assay. It counts as functional. In a few lines:
as §2

The test system of experiment [12] is Candida albicans. In words: Antimicrobial activity against Candida albicans DSM1665 assessed as inhibition of microbial growth incubated for 24 to 48 hrs by serial dilution assay. The class given is functional, organism-based. In a few lines: (§3)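 Broth serial dilution in MYC medium (1.0% phytone peptone, 1.0% glucose, 50 mM HEPES, pH 7.0). Compound stock (1 mg/mL in MeOH) was dried in the first row, then the yeast was added as a 1:100 inoculum:medium mix. Twofold serial dilutions covered 66.7 to 0.1 μg/mL. Plates were shaken at 600 rpm, 30 °C, for 24–48 h. MIC was the lowest concentration with no visible growth. Blank wells served as negative controls.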

Experiment [13] concerns Schizosaccharomyces pombe. In words: Antimicrobial activity against Schizosaccharomyces pombe DSM70572 assessed as inhibition of microbial growth incubated for 24 to 48 hrs by serial dilution assay. The class given is functional, organism-based. The method, boiled down:
as §3

Experiment [14] concerns Wickerhamomyces anomalus. As to the kind of experiment: Antimicrobial activity against Pichia anomala DSM6766 assessed as inhibition of microbial growth incubated for 24 to 48 hrs by serial dilution assay. It counts as functional, organism-based. In a few lines:
as §3

Experiment [15] relates to Staphylococcus aureus. As to the kind of experiment: Antimicrobial activity against Staphylococcus aureus DSM346 assessed as inhibition of microbial growth incubated for 24 to 48 hrs by serial dilution assay. It counts as functional. In a few lines: as §1
Experiment [16] deals with Pseudomonas aeruginosa. As to the kind of experiment: Antimicrobial activity against Pseudomonas aeruginosa DSM50071 assessed as inhibition of microbial growth incubated for 24 to 48 hrs by serial dilution assay. The class given is functional, organism-based. In a few lines: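 Broth serial dilution in EBS medium (0.5% peptone, 0.5% glucose, 0.1% meat extract, 0.1% yeast extract, 50 mM HEPES, pH 7.0). Compound stock (1 mg/mL in MeOH) was dried in the first row, then the bacterium was added as a 1:100 inoculum:medium mix. Twofold dilutions covered 66.7 to 0.1 μg/mL. Plates were shaken at 600 rpm, 30 °C, for 24–48 h. MIC was the lowest concentration with no visible growth.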

For experiment [17], the system named is Bacillus subtilis. As to the kind of experiment: Antimicrobial activity against Bacillus subtilis DSM10 assessed as inhibition of microbial growth incubated for 24 to 48 hrs by serial dilution assay. The class given is functional. The method, boiled down:
as §1

The test system of experiment [18] is Escherichia coli. In words: Antimicrobial activity against Escherichia coli DSM1116 assessed as inhibition of microbial growth incubated for 24 to 48 hrs by serial dilution assay. The class given is functional. The method, boiled down: as §1
In experiment [19] the test system is Chromobacterium violaceum. As to the kind of experiment: Antimicrobial activity against Chromobacterium violaceum DSM30191 assessed as inhibition of microbial growth incubated for 24 to 48 hrs by serial dilution assay. It counts as functional. The method, boiled down: as §1
The test system of experiment [20] is Micrococcus luteus. As to the kind of experiment: Antimicrobial activity against Micrococcus luteus DSM1790 assessed as inhibition of microbial growth incubated for 24 to 48 hrs by serial dilution assay. It counts as functional. The method, boiled down: as §1

On to `CC1(C)[C@@H](O)C(=O)C[C@]1(C)c1ccc(C(=O)O)cc1`, for which the inhibition entry in the experiment on Pseudomonas aeruginosa [1], in the experiment with Wickerhamomyces anomalus [2], with Staphylococcus aureus [3], with Micrococcus luteus [4], with Escherichia coli [5] and in the experiment on Bacillus subtilis [6] was “inactive” in each case. Also, the inhibition result (in the experiment on Candida albicans [7]; in the experiment with Mucor hiemalis [8]; in [9]; in experiment [10]) was “inactive” each time. For the same molecule, the half-maximal inhibitory concentration (IC50) in the experiment on L929 is greater than 10 µg/mL.

Consider `CC1(C)CCC[C@]1(C)c1ccc(C(=O)O)cc1`, for which the inhibition entry with Pseudomonas aeruginosa [1], in the experiment with Wickerhamomyces anomalus [2], in the experiment on Staphylococcus aureus [3], with Micrococcus luteus [4], in the experiment with Escherichia coli [5] and in the experiment with Bacillus subtilis [6] was “inactive” in each case. In addition, the inhibition result (in the experiment on Candida albicans [7]; in [9]; in experiment [10]) was “inactive” each time. In addition, in the experiment on L929, the IC50 was greater than 10 µg/mL. For the same molecule, the MIC in the experiment on Mucor hiemalis [11] is 67 µg/mL.

With `CC1(C)CC(=O)C[C@]1(C)c1ccc(C(=O)OCC[C@@](C)(O)CC(=O)O)cc1`, the inhibition result with Pseudomonas aeruginosa [1], in the experiment with Wickerhamomyces anomalus [2], in the experiment with Staphylococcus aureus [3], with Micrococcus luteus [4], in the experiment on Escherichia coli [5] and in the experiment on Bacillus subtilis [6] was “inactive” each time. Moreover, the inhibition entry (in the experiment on Candida albicans [7]; in the experiment with Mucor hiemalis [8]; in experiment [9]; in experiment [10]) was “inactive” each time. The molecule further gave a half-maximal inhibitory concentration (IC50) with L929 greater than 10 µg/mL.

Regarding `CC1(C)CC(=O)C[C@]1(C)C1=CC=C(C(=O)OCC[C@@](C)(O)CC(=O)O)CC1`, the inhibition entry with Pseudomonas aeruginosa [1], in the experiment on Wickerhamomyces anomalus [2], with Staphylococcus aureus [3], in the experiment on Micrococcus luteus [4], in the experiment on Escherichia coli [5] and in the experiment on Bacillus subtilis [6] was “inactive” throughout. The inhibition result (in the experiment on Candida albicans [7]; with Mucor hiemalis [8]; in experiment [9]; in experiment [10]) was “inactive” throughout. The IC50 in the experiment with L929 is greater than 10 µg/mL.

Consider NYSTATIN, for which the MIC worked out at 67 µg/mL with Candida albicans [12], 33.3 µg/mL in [13], 67 µg/mL in the experiment with Mucor hiemalis [11] and 33.3 µg/mL with Wickerhamomyces anomalus [14].

Regarding `CC(O)(COC(=O)c1ccc([C@@]2(C)C[C@H](O)CC2(C)C)cc1)C(=O)O` (some centres not stated), the inhibition result with Pseudomonas aeruginosa [1], in the experiment on Wickerhamomyces anomalus [2], in the experiment on Micrococcus luteus [4], in the experiment with Escherichia coli [5], in the experiment with Bacillus subtilis [6] and in the experiment with Candida albicans [7] was “inactive” throughout. The inhibition entry (in the experiment with Mucor hiemalis [8]; in experiment [9]; in [10]) was “inactive” throughout. Further, the MIC in the experiment on Staphylococcus aureus [15] came out at 67 µg/mL. In addition, the IC50 in the experiment with L929 is greater than 10 µg/mL.

With GENTAMICIN, the MIC in the experiment with Pseudomonas aeruginosa [16] amounted to 42 µg/mL.

`CC1(C)CCC[C@]1(C)c1ccc(C(=O)OCC[C@@](C)(O)CC(=O)O)cc1`: the inhibition result (in the experiment with Pseudomonas aeruginosa [1]; in the experiment on Wickerhamomyces anomalus [2]; in the experiment with Micrococcus luteus [4]; in the experiment with Escherichia coli [5]; in the experiment with Candida albicans [7]; in experiment [9]) was “inactive” each time. Moreover, in experiment [10], the inhibition entry is “inactive”. In addition, the MIC in the experiment with Bacillus subtilis [17], in the experiment on Staphylococcus aureus [15] and in the experiment on Mucor hiemalis [11] was 67 µg/mL in each case. In the experiment on L929, this molecule came in with an IC50 greater than 10 µg/mL.

For the molecule `CC1(C)CC[C@@H](O)[C@]1(C)c1ccc(C(=O)OCC[C@@](C)(O)CC(=O)O)cc1`, the inhibition entry in the experiment with Pseudomonas aeruginosa [1], in the experiment with Wickerhamomyces anomalus [2], with Micrococcus luteus [4], in the experiment with Escherichia coli [5], in the experiment on Bacillus subtilis [6] and in the experiment on Candida albicans [7] was “inactive” in each case. In addition, the inhibition entry (with Mucor hiemalis [8]; in experiment [9]; in [10]) was “inactive” in each case. In the experiment with Staphylococcus aureus [15], the MIC was 67 µg/mL. Also, it took 2.8 µg/mL (≈ 7.4 µM) to reach half-maximal inhibition in the experiment with L929 (IC50).

For the molecule `CN(C)[C@@H]1C(O)=C(C(N)=O)C(=O)[C@@]2(O)C(O)=C3C(=O)c4c(O)cccc4[C@@](C)(O)[C@H]3[C@H](O)[C@@H]12.Cl` [OXYTETRACYCLINE HYDROCHLORIDE], the minimal inhibitory concentration (MIC) worked out at 0.83 µg/mL with Bacillus subtilis [17]; 0.21 µg/mL in the experiment with Staphylococcus aureus [15]; 0.83 µg/mL in the experiment with Escherichia coli [18]; 0.83 µg/mL in experiment [19]; 0.42 µg/mL with Micrococcus luteus [20].

These data come from ChEMBL document CHEMBL3580532, “Deconins A-E: Cuparenic and Mevalonic or Propionic Acid Conjugates from the Basidiomycete Deconica sp. 471” (J Nat Prod, 2015).
